Reference: ChEMBL document CHEMBL4130621, “Structure-Activity Relationship Studies with Tetrahydroquinoline Analogs as EPAC Inhibitors” (ACS Med Chem Lett, 2017)
The source made the active and inactive calls. The calls are words filed in the database; no cut-off is given here.

Assays:
[1] = molecular target: T1, Rap guanine nucleotide exchange factor 3 (Homo sapiens) (UniProt O95398); experiment: Inhibition of recombinant human GST-tagged EPAC1 (149 to 881 residues) expressed in Escherichia coli Rosetta 2(DE3) assessed as reduction in guanine nucleotide exchange activity at 10 uM using BODIPY-labeled GDP loaded Rap1A by fluorescence assay relative to control
T1 sequence (whole entry): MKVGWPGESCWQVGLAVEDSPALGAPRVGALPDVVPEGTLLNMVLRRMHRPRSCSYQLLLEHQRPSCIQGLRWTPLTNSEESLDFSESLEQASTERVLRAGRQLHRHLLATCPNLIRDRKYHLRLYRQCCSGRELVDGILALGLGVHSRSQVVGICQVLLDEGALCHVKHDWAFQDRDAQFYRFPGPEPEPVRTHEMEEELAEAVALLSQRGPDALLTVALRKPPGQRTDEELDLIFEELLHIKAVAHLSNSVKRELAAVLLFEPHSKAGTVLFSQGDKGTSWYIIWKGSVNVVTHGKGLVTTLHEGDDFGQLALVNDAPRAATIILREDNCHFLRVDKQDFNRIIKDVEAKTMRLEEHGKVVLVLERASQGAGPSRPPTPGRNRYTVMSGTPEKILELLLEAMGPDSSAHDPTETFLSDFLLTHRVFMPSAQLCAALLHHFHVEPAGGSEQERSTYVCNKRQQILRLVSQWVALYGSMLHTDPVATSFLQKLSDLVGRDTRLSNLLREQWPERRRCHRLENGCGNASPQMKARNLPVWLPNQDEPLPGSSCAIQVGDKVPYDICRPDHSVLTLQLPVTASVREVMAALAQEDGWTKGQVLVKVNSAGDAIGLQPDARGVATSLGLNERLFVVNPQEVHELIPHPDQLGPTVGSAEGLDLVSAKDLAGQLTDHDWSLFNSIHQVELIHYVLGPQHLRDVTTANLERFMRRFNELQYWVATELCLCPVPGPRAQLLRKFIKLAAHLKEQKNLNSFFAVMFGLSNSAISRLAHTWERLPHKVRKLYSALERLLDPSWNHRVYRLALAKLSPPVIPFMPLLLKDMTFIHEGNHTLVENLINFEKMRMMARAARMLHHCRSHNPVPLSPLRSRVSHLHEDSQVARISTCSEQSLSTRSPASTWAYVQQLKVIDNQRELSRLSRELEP
How it was run: (§1)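 EPAC1 was stimulated with the analog present at 10 or 50 μM. Activity was then measured as guanine nucleotide exchange factor activity toward Rap1 in a BODIPY-GDP-based assay, used as a screen.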

[2] = molecular target: T2, Rap guanine nucleotide exchange factor 3 (Homo sapiens, UniProt O95398); experiment: Inhibition of recombinant human GST-tagged EPAC1 (149 to 881 residues) expressed in Escherichia coli Rosetta 2(DE3) assessed as reduction in guanine nucleotide exchange activity using BODIPY-labeled GDP loaded Rap1A by fluorescence assay
T2 sequence (O95398 whole entry): T1 sequence (whole entry)

[3] = molecular target: Rap guanine nucleotide exchange factor 4 (Homo sapiens, UniProt Q8WZA2); experiment: Inhibition of recombinant human GST-tagged EPAC2 expressed in Escherichia coli Rosetta 2(DE3) assessed as reduction in guanine nucleotide exchange activity using BODIPY-labeled GDP loaded Rap1A by fluorescence assay
Sequence of Rap guanine nucleotide exchange factor 4 (Q8WZA2 whole entry, the tested form may be a part): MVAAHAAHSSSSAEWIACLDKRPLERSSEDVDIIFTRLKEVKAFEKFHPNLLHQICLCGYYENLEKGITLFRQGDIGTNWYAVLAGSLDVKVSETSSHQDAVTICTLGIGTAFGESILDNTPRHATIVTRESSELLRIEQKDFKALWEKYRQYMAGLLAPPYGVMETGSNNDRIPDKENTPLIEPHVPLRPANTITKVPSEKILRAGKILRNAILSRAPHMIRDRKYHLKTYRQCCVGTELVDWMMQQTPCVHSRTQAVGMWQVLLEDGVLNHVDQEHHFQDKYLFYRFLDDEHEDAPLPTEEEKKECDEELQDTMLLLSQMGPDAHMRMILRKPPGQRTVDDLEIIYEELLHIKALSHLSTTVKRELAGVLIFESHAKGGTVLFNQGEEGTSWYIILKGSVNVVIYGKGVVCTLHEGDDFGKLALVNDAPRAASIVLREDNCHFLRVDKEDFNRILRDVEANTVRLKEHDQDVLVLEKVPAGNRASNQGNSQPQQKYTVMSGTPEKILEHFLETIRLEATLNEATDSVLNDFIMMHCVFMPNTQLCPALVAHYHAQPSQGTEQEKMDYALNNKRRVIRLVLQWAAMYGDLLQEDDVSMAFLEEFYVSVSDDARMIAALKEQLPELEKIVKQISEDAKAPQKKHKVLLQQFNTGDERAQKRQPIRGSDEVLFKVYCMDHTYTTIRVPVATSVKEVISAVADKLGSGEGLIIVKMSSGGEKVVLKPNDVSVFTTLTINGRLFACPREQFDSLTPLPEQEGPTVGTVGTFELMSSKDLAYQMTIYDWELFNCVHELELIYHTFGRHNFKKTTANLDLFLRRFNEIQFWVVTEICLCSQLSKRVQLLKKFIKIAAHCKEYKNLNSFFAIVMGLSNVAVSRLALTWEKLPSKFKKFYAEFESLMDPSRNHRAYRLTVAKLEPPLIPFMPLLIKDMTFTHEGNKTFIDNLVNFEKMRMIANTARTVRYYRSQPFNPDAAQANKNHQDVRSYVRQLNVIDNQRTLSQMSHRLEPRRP

[4] = molecular target: T1, Rap guanine nucleotide exchange factor 3 (Homo sapiens); experiment: Inhibition of recombinant human GST-tagged EPAC1 (149 to 881 residues) expressed in Escherichia coli Rosetta 2(DE3) assessed as reduction in guanine nucleotide exchange activity at 50 uM using BODIPY-labeled GDP loaded Rap1A by fluorescence assay relative to control; how it was run: as §1

Structure (SMILES): C[C@H]1CCc2c(cc(Br)c(F)c2Br)N1
- inhibition [1]: Active

Structure (SMILES): C[C@H]1CCc2c(cc(Br)c(F)c2Br)N1C=O
- IC50 [2]: 31.3 µM
- IC50 [3]: 17.1 µM

Structure (SMILES): C[C@H]1CCc2c(ccc(F)c2Br)N1C=O
- inhibition [1]: Active

Structure (SMILES): C[C@@H]1CCc2c(cc(Br)c(F)c2Br)N1C=O
- IC50 [2]: 3.3 µM
- IC50 [3]: 22.3 µM

Structure (SMILES): CC1CCc2cc(F)ccc2N1C=O (centres undefined)
- inhibition [4]: 5%
- inhibition [1]: 5.3%

Structure (SMILES): C[C@@H]1CCc2c(cc(Br)c(F)c2Br)N1C=S
- IC50 [2]: 17.6 µM

Structure (SMILES): CC1CCc2c(cc(Br)c(F)c2Br)N1C=O (centres undefined)
- inhibition [4]: 88.3%
- inhibition [1]: 58.1%

Structure (SMILES): C[C@@H]1CCc2c(cc(Br)c(F)c2Br)N1
- inhibition [1]: Active

Structure (SMILES): CC(=O)N1c2cc(Br)c(F)c(Br)c2CCC1C (centres undefined)
- inhibition [4]: 26.2%
- inhibition [1]: 8.7%

Structure (SMILES): C[C@H]1CCc2cc(F)ccc2N1C=O
- inhibition [1]: Active

Structure (SMILES): C[C@@H]1CCc2cc(F)ccc2N1C=O
- inhibition [1]: Active

Structure (SMILES): C[C@@H]1CCc2c(ccc(F)c2Br)N1C=O
- inhibition [1]: Active

Structure (SMILES): CC1CCc2c(Br)c(F)c(Br)c(Br)c2N1C=O (centres undefined)
- inhibition [4]: 46%
- inhibition [1]: 23.6%

Structure (SMILES): CC1CCc2c(cc(Br)c(F)c2Br)N1 (centres undefined)
- inhibition [4]: 74.1%
- inhibition [1]: 40.8%

Structure (SMILES): CC1CCc2c(ccc(F)c2Br)N1C=O (centres undefined)
- inhibition [4]: 42%
- inhibition [1]: 15.8%

Structure (SMILES): C[C@H]1CCc2c(cc(Br)c(F)c2Br)N1C=S
- IC50 [2]: > 100 µM
